# According to ChEMBL document CHEMBL4689842, “EUbOPEN Chemogenomics Library wave 1” (2021):
# System: U2OS
# Experiment: Multiplex assay against U2OS
# Format: toxicity, cell-based
# Settings: human
# Procedure, shortened: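 Imaging took place on a CQ1 microscope at 37°C and 5% CO2 once compound had been added to live cells stained at seeding with Hoechst33342, BioTracker Green Microtubule Cytoskeleton Dye, MitoTracker Red and Annexin V Alexa Fluor 680. CellPathfinder machine-learning gating classed cells as Hoechst high-intensity objects or normal cells, classed normal cells as having healthy, pyknosed or fragmented nuclei, and classed pyknosed cells as mitotic or apoptotic. Tubulin, mitochondrial-mass and membrane-permeability phenotypes are per cents of the healthy-nucleus cells.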
# [1] = 12 h, 1 µM, compound concentration 1 uM, replicate 1
# [2] = 12 h, 1 µM, compound concentration 1 uM, replicate 2
# [3] = 12 h, 10 µM, compound concentration 10 uM, replicate 1
# [4] = 12 h, 10 µM, compound concentration 10 uM, replicate 2
# [5] = 24 h, 1 µM, compound concentration 1 uM, replicate 1
# [6] = 24 h, 1 µM, compound concentration 1 uM, replicate 2
# [7] = 24 h, 10 µM, compound concentration 10 uM, replicate 1
# [8] = 24 h, 10 µM, compound concentration 10 uM, replicate 2
# [9] = 48 h, 1 µM, compound concentration 1 uM, replicate 1
# [10] = 48 h, 1 µM, compound concentration 1 uM, replicate 2
# [11] = 48 h, 10 µM, compound concentration 10 uM, replicate 1
# [12] = 48 h, 10 µM, compound concentration 10 uM, replicate 2
compound,measurement,setting,value
CCc1ccc(OCc2ccccc2C(=O)Nc2ccc3nc(C)cc(N)c3c2)cc1.Cl,Population Apoptotic (%),[1],80%
same,Population Fragmented Nuclei (%),[1],25%
same,Population Healthy Nuclei (%),[1],34%
same,Population Hoechst High Intensity Objects (%),[1],10%
same,Population Membrane Permeable-Phenotype (%),[1],27%
same,Population Mitochondria Different-Phenotype (%),[1],95%
same,Population Mitotic Cells (%),[1],19%
same,Population Normal (%),[1],89%
same,Population Pyknosed Nuclei (%),[1],40%
same,Population Tubulin-Different-Phenotype (%),[1],87%
same,Total Cell Count,[1],191
same,Population Apoptotic (%),[2],71%
same,Population Fragmented Nuclei (%),[2],33%
same,Population Healthy Nuclei (%),[2],33%
same,Population Hoechst High Intensity Objects (%),[2],16%
same,Population Membrane Permeable-Phenotype (%),[2],28%
same,Population Mitochondria Different-Phenotype (%),[2],92%
same,Population Mitotic Cells (%),[2],28%
same,Population Normal (%),[2],84%
same,Population Pyknosed Nuclei (%),[2],33%
same,Population Tubulin-Different-Phenotype (%),[2],85%
same,Total Cell Count,[2],68
same,Population Apoptotic (%),[3],78%
same,Population Fragmented Nuclei (%),[3],9%
same,Population Healthy Nuclei (%),[3],22%
same,Population Hoechst High Intensity Objects (%),[3],7%
same,Population Membrane Permeable-Phenotype (%),[3],75%
same,Population Mitotic Cells (%),[3],21%
same,Population Normal (%),[3],92%
same,Population Pyknosed Nuclei (%),[3],68%
same,Population Tubulin-Different-Phenotype (%),[3],97%
same,Total Cell Count,[3],129
same,Population Apoptotic (%),[4],76%
same,Population Fragmented Nuclei (%),[4],8%
same,Population Healthy Nuclei (%),[4],14%
same,Population Hoechst High Intensity Objects (%),[4],12%
same,Population Membrane Permeable-Phenotype (%),[4],100%
same,Population Mitochondria Different-Phenotype (%),[4],100%
same,Population Mitotic Cells (%),[4],23%
same,Population Normal (%),[4],87%
same,Population Pyknosed Nuclei (%),[4],77%
same,Population Tubulin-Different-Phenotype (%),[4],100%
same,Total Cell Count,[4],50
same,Population Apoptotic (%),[5],90%
same,Population Fragmented Nuclei (%),[5],44%
same,Population Healthy Nuclei (%),[5],16%
same,Population Hoechst High Intensity Objects (%),[5],11%
same,Population Membrane Permeable-Phenotype (%),[5],57%
same,Population Mitochondria Different-Phenotype (%),[5],94%
same,Population Mitotic Cells (%),[5],9%
same,Population Normal (%),[5],88%
same,Population Pyknosed Nuclei (%),[5],38%
same,Population Tubulin-Different-Phenotype (%),[5],73%
same,Total Cell Count,[5],234
same,Population Apoptotic (%),[6],83%
same,Population Fragmented Nuclei (%),[6],25%
same,Population Healthy Nuclei (%),[6],28%
same,Population Hoechst High Intensity Objects (%),[6],17%
same,Population Membrane Permeable-Phenotype (%),[6],27%
same,Population Mitochondria Different-Phenotype (%),[6],90%
same,Population Mitotic Cells (%),[6],16%
same,Population Normal (%),[6],82%
same,Population Pyknosed Nuclei (%),[6],46%
same,Population Tubulin-Different-Phenotype (%),[6],63%
same,Total Cell Count,[6],92
same,Population Apoptotic (%),[7],79%
same,Population Fragmented Nuclei (%),[7],7%
same,Population Healthy Nuclei (%),[7],13%
same,Population Hoechst High Intensity Objects (%),[7],12%
same,Population Membrane Permeable-Phenotype (%),[7],54%
same,Population Mitochondria Different-Phenotype (%),[7],100%
same,Population Mitotic Cells (%),[7],20%
same,Population Normal (%),[7],87%
same,Population Pyknosed Nuclei (%),[7],78%
same,Population Tubulin-Different-Phenotype (%),[7],95%
same,Total Cell Count,[7],127
same,Population Apoptotic (%),[8],70%
same,Population Fragmented Nuclei (%),[8],15%
same,Population Healthy Nuclei (%),[8],38%
same,Population Hoechst High Intensity Objects (%),[8],31%
same,Population Membrane Permeable-Phenotype (%),[8],47%
same,Population Mitochondria Different-Phenotype (%),[8],94%
same,Population Mitotic Cells (%),[8],30%
same,Population Normal (%),[8],68%
same,Population Pyknosed Nuclei (%),[8],45%
same,Population Tubulin-Different-Phenotype (%),[8],94%
same,Total Cell Count,[8],47
same,Population Apoptotic (%),[9],96%
same,Population Fragmented Nuclei (%),[9],46%
same,Population Healthy Nuclei (%),[9],3%
same,Population Hoechst High Intensity Objects (%),[9],15%
same,Population Membrane Permeable-Phenotype (%),[9],75%
same,Population Mitochondria Different-Phenotype (%),[9],100%
same,Population Mitotic Cells (%),[9],3%
same,Population Normal (%),[9],84%
same,Population Pyknosed Nuclei (%),[9],50%
same,Population Tubulin-Different-Phenotype (%),[9],75%
same,Total Cell Count,[9],377
same,Population Apoptotic (%),[10],100%
same,Population Fragmented Nuclei (%),[10],29%
same,Population Healthy Nuclei (%),[10],37%
same,Population Hoechst High Intensity Objects (%),[10],28%
same,Population Membrane Permeable-Phenotype (%),[10],71%
same,Population Mitochondria Different-Phenotype (%),[10],92%
same,Population Mitotic Cells (%),[10],0%
same,Population Normal (%),[10],71%
same,Population Pyknosed Nuclei (%),[10],32%
same,Population Tubulin-Different-Phenotype (%),[10],78%
same,Total Cell Count,[10],140
same,Population Apoptotic (%),[11],84%
same,Population Fragmented Nuclei (%),[11],9%
same,Population Healthy Nuclei (%),[11],12%
same,Population Hoechst High Intensity Objects (%),[11],11%
same,Population Membrane Permeable-Phenotype (%),[11],40%
same,Population Mitochondria Different-Phenotype (%),[11],95%
same,Population Mitotic Cells (%),[11],16%
same,Population Normal (%),[11],88%
same,Population Pyknosed Nuclei (%),[11],77%
same,Population Tubulin-Different-Phenotype (%),[11],90%
same,Total Cell Count,[11],130
same,Population Apoptotic (%),[12],100%
same,Population Fragmented Nuclei (%),[12],47%
same,Population Healthy Nuclei (%),[12],43%
same,Population Hoechst High Intensity Objects (%),[12],63%
same,Population Membrane Permeable-Phenotype (%),[12],60%
same,Population Mitochondria Different-Phenotype (%),[12],90%
same,Population Mitotic Cells (%),[12],0%
same,Population Normal (%),[12],36%
same,Population Pyknosed Nuclei (%),[12],8%
same,Total Cell Count,[12],52
COC(=O)C1=C(C)NC(C)=C(C(=O)OCCCN2CCC(c3ccccc3)(c3ccccc3)CC2)[C@H]1c1cccc([N+](=O)[O-])c1 [NIGULDIPINE],Population Apoptotic (%),[1],64%
same,Population Fragmented Nuclei (%),[1],18%
same,Population Healthy Nuclei (%),[1],58%
same,Population Hoechst High Intensity Objects (%),[1],11%
same,Population Membrane Permeable-Phenotype (%),[1],53%
same,Population Mitochondria Different-Phenotype (%),[1],96%
same,Population Mitotic Cells (%),[1],36%
same,Population Normal (%),[1],88%
same,Population Pyknosed Nuclei (%),[1],23%
same,Population Tubulin-Different-Phenotype (%),[1],96%
same,Total Cell Count,[1],893
same,Population Apoptotic (%),[2],91%
same,Population Fragmented Nuclei (%),[2],6%
same,Population Healthy Nuclei (%),[2],78%
same,Population Hoechst High Intensity Objects (%),[2],9%
same,Population Membrane Permeable-Phenotype (%),[2],66%
same,Population Mitochondria Different-Phenotype (%),[2],100%
same,Population Mitotic Cells (%),[2],8%
same,Population Normal (%),[2],90%
same,Population Pyknosed Nuclei (%),[2],15%
same,Population Tubulin-Different-Phenotype (%),[2],100%
same,Total Cell Count,[2],945
same,Population Apoptotic (%),[3],73%
same,Population Fragmented Nuclei (%),[3],62%
same,Population Healthy Nuclei (%),[3],4%
same,Population Hoechst High Intensity Objects (%),[3],7%
same,Population Mitochondria Different-Phenotype (%),[3],100%
same,Population Mitotic Cells (%),[3],26%
same,Population Normal (%),[3],92%
same,Population Pyknosed Nuclei (%),[3],33%
same,Total Cell Count,[3],122
same,Population Apoptotic (%),[4],76%
same,Population Fragmented Nuclei (%),[4],67%
same,Population Healthy Nuclei (%),[4],3%
same,Population Hoechst High Intensity Objects (%),[4],12%
same,Population Membrane Permeable-Phenotype (%),[4],100%
same,Population Mitochondria Different-Phenotype (%),[4],50%
same,Population Mitotic Cells (%),[4],23%
same,Population Normal (%),[4],87%
same,Population Pyknosed Nuclei (%),[4],29%
same,Population Tubulin-Different-Phenotype (%),[4],100%
same,Total Cell Count,[4],87
same,Population Apoptotic (%),[5],76%
same,Population Fragmented Nuclei (%),[5],17%
same,Population Healthy Nuclei (%),[5],52%
same,Population Hoechst High Intensity Objects (%),[5],10%
same,Population Membrane Permeable-Phenotype (%),[5],76%
same,Population Mitochondria Different-Phenotype (%),[5],98%
same,Population Mitotic Cells (%),[5],23%
same,Population Normal (%),[5],89%
same,Population Pyknosed Nuclei (%),[5],30%
same,Total Cell Count,[5],927
same,Population Apoptotic (%),[6],77%
same,Population Fragmented Nuclei (%),[6],7%
same,Population Healthy Nuclei (%),[6],65%
same,Population Hoechst High Intensity Objects (%),[6],5%
same,Population Membrane Permeable-Phenotype (%),[6],96%
same,Population Mitochondria Different-Phenotype (%),[6],100%
same,Population Mitotic Cells (%),[6],22%
same,Population Normal (%),[6],94%
same,Population Pyknosed Nuclei (%),[6],27%
same,Population Tubulin-Different-Phenotype (%),[6],100%
same,Total Cell Count,[6],948
same,Population Apoptotic (%),[7],78%
same,Population Fragmented Nuclei (%),[7],69%
same,Population Healthy Nuclei (%),[7],2%
same,Population Hoechst High Intensity Objects (%),[7],14%
same,Population Membrane Permeable-Phenotype (%),[7],100%
same,Population Mitochondria Different-Phenotype (%),[7],100%
same,Population Mitotic Cells (%),[7],21%
same,Population Normal (%),[7],85%
same,Population Pyknosed Nuclei (%),[7],27%
same,Population Tubulin-Different-Phenotype (%),[7],100%
same,Total Cell Count,[7],111
same,Population Apoptotic (%),[8],100%
same,Population Fragmented Nuclei (%),[8],40%
same,Population Healthy Nuclei (%),[8],25%
same,Population Hoechst High Intensity Objects (%),[8],11%
same,Population Mitotic Cells (%),[8],0%
same,Population Normal (%),[8],88%
same,Population Pyknosed Nuclei (%),[8],33%
same,Total Cell Count,[8],85
same,Population Apoptotic (%),[9],78%
same,Population Fragmented Nuclei (%),[9],23%
same,Population Healthy Nuclei (%),[9],39%
same,Population Hoechst High Intensity Objects (%),[9],12%
same,Population Membrane Permeable-Phenotype (%),[9],82%
same,Population Mitochondria Different-Phenotype (%),[9],97%
same,Population Mitotic Cells (%),[9],21%
same,Population Normal (%),[9],87%
same,Population Pyknosed Nuclei (%),[9],36%
same,Population Tubulin-Different-Phenotype (%),[9],97%
same,Total Cell Count,[9],922
same,Population Apoptotic (%),[10],85%
same,Population Fragmented Nuclei (%),[10],15%
same,Population Healthy Nuclei (%),[10],54%
same,Population Hoechst High Intensity Objects (%),[10],5%
same,Population Membrane Permeable-Phenotype (%),[10],92%
same,Population Mitochondria Different-Phenotype (%),[10],100%
same,Population Mitotic Cells (%),[10],14%
same,Population Normal (%),[10],94%
same,Population Pyknosed Nuclei (%),[10],30%
same,Population Tubulin-Different-Phenotype (%),[10],100%
same,Total Cell Count,[10],932
same,Population Apoptotic (%),[11],81%
same,Population Fragmented Nuclei (%),[11],69%
same,Population Healthy Nuclei (%),[11],2%
same,Population Hoechst High Intensity Objects (%),[11],10%
same,Population Membrane Permeable-Phenotype (%),[11],100%
same,Population Mitochondria Different-Phenotype (%),[11],100%
same,Population Mitotic Cells (%),[11],18%
same,Population Normal (%),[11],89%
same,Population Pyknosed Nuclei (%),[11],28%
same,Population Tubulin-Different-Phenotype (%),[11],100%
same,Total Cell Count,[11],116
same,Population Apoptotic (%),[12],100%
same,Population Fragmented Nuclei (%),[12],17%
same,Population Healthy Nuclei (%),[12],28%
same,Population Hoechst High Intensity Objects (%),[12],18%
same,Population Mitochondria Different-Phenotype (%),[12],93%
same,Population Mitotic Cells (%),[12],0%
same,Population Normal (%),[12],81%
same,Population Pyknosed Nuclei (%),[12],53%
same,Total Cell Count,[12],97
